This is an account of results in ChEMBL document CHEMBL3758104, “Reinvestigating Old Pharmacophores: Are 4-Aminoquinolines and Tetraoxanes Potential Two-Stage Antimalarials?” (J Med Chem, 2016).

One series concerns HepG2. The series can be described thus: Cytotoxicity against human HepG2 cells after 48 hrs by MTT assay. In kind it is cell-based. As to conditions: HepG2, 48 h. A general note: Tetrazolium assays rely on reduction of a dye to a coloured formazan, in cell work by metabolically active cells.
The test system of series [1] is Plasmodium berghei. Nature of the series: Antimalarial activity against Plasmodium berghei ANKA infected in C57Bl6 mouse assessed as reduction of parasitemia at 160 mg/kg/day, po administered for day 3 to 5 measured on day 6 to 14 by Thompson test. In kind it is functional, organism-based. The essentials: (§1)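 Modified Thompson test: C57Bl6 female mice inoculated intraperitoneally on day 0 with 1×10^6 P. berghei ANKA-infected erythrocytes; compound suspended in 0.5% hydroxyethylcellulose–0.1% Tween 80, given orally once daily on days 3, 4 and 5 post infection. Parasitemia by Giemsa-stained thin tail-blood smears on days 0, 3, 6, 10, 13, 17, 20, 24, 27, 31. Cure = survival without parasitemia to day 31.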

The next series deals with Mus musculus. The series can be described thus: Toxicity in Plasmodium berghei ANKA infected C57Bl6 mouse at 160 mg/kg/day, po administered for 3 days measured 2 times a day for 31 days. In kind it is organism-based. As to conditions: in vivo, 744 h.
Series [2] concerns Plasmodium falciparum. Nature of the series: Antimalarial activity against chloroquine-resistant Plasmodium falciparum W2 after 48 hrs by [3H]hypoxanthine incorporation assay. In kind it is functional, organism-based. The essentials:
(§2)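 P. falciparum D6 (Sierra I/UNC clone), W2 (Indochina I clone), TM91C235 (South-East Asian clone) cultured with compound; growth inhibition by [3H]hypoxanthine incorporation (modified Desjardins/Milhous method). Chloroquine, mefloquine, artemisinin as positive controls. IC50 in nM; technical triplicates, curve fits R2 0.96–1.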

Series [3] is described as follows: Half life in mouse liver microsomes at 1 uM by LC-MS/MS analysis. In kind it is ADME. In general terms: Microsomes from liver hold many membrane-bound enzymes, among them those of drug oxidation.
The nature of series [4]: Selectivity index, ratio of IC50 for human HepG2 cells to IC50 for chloroquine susceptible Plasmodium falciparum D6. In kind it is toxicity, cell-based. As to conditions: read-out: Ratio IC50.
For series [5], the system named is Plasmodium falciparum. Nature of the series: Antimalarial activity against chloroquine-susceptible Plasmodium falciparum D6 after 48 hrs by [3H]hypoxanthine incorporation assay. In kind it is functional, organism-based. The essentials: as §2
Series [6] concerns Plasmodium berghei. The series can be described thus: Antimalarial activity against Plasmodium berghei ANKA infected in C57Bl6 mouse at 160 mg/kg/day, po measured on day 3 to 5 by Thompson test. In kind it is functional.
Series [7] deals with Plasmodium falciparum. Nature of the series: Antimalarial activity against mutidrug resistant Plasmodium falciparum TM91C235 after 48 hrs by [3H]hypoxanthine incorporation assay. In kind it is functional, organism-based. In outline:
as §2

Series [8] can be described thus: Half life in human liver microsomes at 1 uM by LC-MS/MS analysis. In kind it is ADME.
Series [9] concerns Plasmodium falciparum. Nature of the series: Antimalarial activity against 4th to 5th gametocyte stage of Plasmodium falciparum 3D7elo1-pfs16-CBG99 assessed as inhibition of gametocyte viability by luciferase reporter gene assay. In kind it is functional, organism-based. In outline:
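Stage IV–V gametocytes of luciferase-expressing 3D7elo1-pfs16-CBG99 strain (CBG99 under pfs16 promoter); luciferase activity as viability read-out. Viability = 100×(treated−blank)/(untreated−blank), blank = 100 nM epoxomicin-treated sample. Epoxomicin and dihydroartemisinin as positive controls. IC50 from nonlinear regression of dose–response; mean of three experiments in duplicate.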
For orientation: A reporter such as luciferase makes a cellular process visible.

Series [10] can be described thus: Inhibition of beta hematin formation measured as hemin equivalent after 18 hrs. In kind it is physicochemical. The essentials: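 Hemin (16 mM in DMSO) mixed with compound at 0.125–5 mol equiv to hemin, plus water and 8 M acetate buffer pH 5.2, 25% DMSO final. Incubated 18 h at 37 °C. Pellet washed with DMSO, dissolved in 0.1 M NaOH, absorbance read at 405 nm (corrected at 670 nm) against a hemin calibration.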

Series [11] concerns Plasmodium berghei. Nature of the series: Antimalarial activity against Plasmodium berghei ANKA infected in C57Bl6 mouse assessed as increase in cure rate at 80 mg/kg/day, po administered for day 3 to 5 by Thompson test. In kind it is functional, organism-based. In outline:
as §1

The subject of series [12] is Plasmodium berghei. The series can be described thus: Antimalarial activity against Plasmodium berghei ANKA infected in C57Bl6 mouse at 80 mg/kg/day, po measured on day 3 to 5 by Thompson test. In kind it is functional.
The subject of series [13] is Plasmodium berghei. The series can be described thus: Antimalarial activity against Plasmodium berghei ANKA infected in C57Bl6 mouse at 40 mg/kg/day, po on days 3 to 5 by Thompson test. In kind it is functional.
Series [14] has as its system Plasmodium berghei. The series can be described thus: Antimalarial activity against Plasmodium berghei ANKA infected in C57Bl6 mouse assessed as reduction of parasitemia at 160 mg/kg/day, po administered for day 3 to 5 measured after 10 to 14 days by Thompson test. In kind it is functional, organism-based. In outline: as §1
Series [15] concerns Plasmodium berghei. The series can be described thus: Antimalarial activity against Plasmodium berghei ANKA infected in C57Bl6 mouse assessed as reduction of parasitemia at 160 mg/kg/day, po administered for day 3 to 5 measured on day 6 by Thompson test. In kind it is functional, organism-based. The essentials:
as §1

Series [16] relates to Plasmodium berghei. Nature of the series: Antimalarial activity against Plasmodium berghei ANKA infected in po dosed C57Bl6 mouse administered on day 3 to 5 by Thompson test. In kind it is functional. The essentials: as §1
For series [17], the system named is Plasmodium berghei. The series can be described thus: Antimalarial activity against sporozoite stage of Plasmodium berghei infected in human Huh7 cells assessed as remaining parasite infection at 10 uM pre-incubated for 24 hrs followed by parasite infection measured after 48 hrs by bioluminescence assay. As to conditions: Huh-7.
Series [18] in a line: Selectivity index, ratio of IC50 for mouse RAW 264.7 cells to IC50 for chloroquine susceptible Plasmodium falciparum D6. The following applies: read-out: Ratio IC50. In kind it is toxicity.
For another series, the system named is RAW264.7. Nature of the series: Cytotoxicity against mouse RAW264.7 cells. In kind it is cell-based.

Each structure is given as a SMILES string. The source made the active and inactive calls. No cut-off for these calls is given here. Some results are limits rather than exact numbers.

On to `CC(CCCNCCC12CC3CC(CC(C3)C1)C2)Nc1ccnc2cc(Cl)ccc12` (centres undefined), for which the IC50 in the series on HepG2 was 13300 nM; with Plasmodium falciparum [2] it was 26 nM; in the series on Plasmodium falciparum [5], 7 nM; in the series on Plasmodium falciparum [7], 14 nM. In addition, in the series on Plasmodium berghei [1], the result was Active. The Activity entry in the series with Mus musculus was “Non-toxic”. Moreover, the half-life at 1 µM in [3] and in [8] was 1 h in each case. Moreover, in [4], the selectivity ratio was 1900. The compound also showed an MST in the series on Plasmodium berghei [6] of 21.4 days.
With `C[C@H]1[C@@H](O)O[C@@H]2O[C@@]3(C)CC[C@H]4[C@H](C)CC[C@@H]1[C@@]24OO3` [ARTENIMOL], the IC50 in the series with Plasmodium falciparum [9] was 440 nM.
Consider `CC(CCNCC12CC3CC(CC(C3)C1)C2)Nc1ccnc2ccccc12` (centres undefined), for which the IC50 with HepG2 turned out to be 2320 nM; with Plasmodium falciparum [2], 185 nM; in series [10] it was 1.22 equiv; in the series on Plasmodium falciparum [5] it was 17 nM; in the series on Plasmodium falciparum [7], 135 nM. Further, the Activity result in the series with Mus musculus is “Non-toxic”. Moreover, the half-life at 1 µM in series [3] and in series [8] was 1 h throughout. Besides, the selectivity ratio in [4] was 136. Besides, the outcome in the series with Plasmodium berghei [11] was inactive. In the series on Plasmodium berghei [12], this compound had an MST of 15.2 days.
`Clc1ccc2c(NCCNCC34CC5CC(CC(C5)C3)C4)ccnc2c1`: the MST in the series on Plasmodium berghei [13] was greater than 21.4 days. Further, the Activity entry in the series on Mus musculus is “Non-toxic”. The result in the series on Plasmodium berghei [14] was inactive. For the same compound, in the series with Plasmodium berghei [15], the outcome was Active. Also, the MAC with Plasmodium berghei [16] came to 40 mg/kg/day.
For the compound `COc1cc(NC(C)CCCN)c2ncccc2c1` (centres undefined) [PRIMAQUINE], the % infection at 10 µM in the series with Plasmodium berghei [17] was determined as 62%.
`CC(CNCCC12CC3CC(CC(C3)C1)C2)Nc1ccnc2cc(Cl)ccc12` (centres undefined): the selectivity ratio in [18] is 2910. Further, the Activity entry in the series on Mus musculus is listed as “Non-toxic”. For the same compound, the IC50 in the series on Plasmodium falciparum [2] was found to be 4 nM; in the series on RAW264.7 it was 2910 nM; with Plasmodium falciparum [5], 1 nM; with Plasmodium falciparum [7], 1 nM. In addition, the half-life at 1 µM was found to be 1 h in [3] and 0.95 h in [8]. For the same compound, the outcome with Plasmodium berghei [14] was inactive. In the series with Plasmodium berghei [15], the result was Active. In the series on Plasmodium berghei [6], this compound gave an MST of 27.6 days.

As usually defined, the half-life is how long it takes for the measured level to halve.
